{"source": "the RNAGym collection of RNA variant scans (doi:10.1126/science.aae0568)", "parents": {"B1": {"name": "tRNA (parent)", "chain": "GUUCCGUUGGCGUAAUGGUAACGCGUCUCCCUCCUAAGGAGAAGACUGCGGGUUCGAGUCCCGUACGGAACG"}}, "note": "This sample holds only a part of the variants without activity."}
{"variants_of": "B1", "assay": "yeast fitness relative to wild type (ratio to wild type); higher = fitter; tRNA-Arg(CCU), competitive growth, 37 C, YPD", "summary_of_the_method": "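Variants of the tRNA-Arg(CCU) gene, chemically synthesised with a 3% per-site mutation rate at 69 sites, were placed at the native genomic locus in Saccharomyces cerevisiae. The pooled strains were competed in YPD at 37°C for 24 hours in six parallel replicates. Gene amplicons from the start population and from each end population were read by 100-nucleotide paired-end sequencing. Darwinian fitness relative to wild type came from changes in genotype frequencies; genotypes needed ≥ 100 starting reads, and estimates < 0.5 were set to 0.5.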"}
{"variant": "GUUCGGUUGGCGUAAUGGUAACGCGUCCCCCUCCAAAGGAGAAGACUGCGGGUUCGAGUCCCGUACGGAACG", "yeast fitness": 0.545}
{"variant": "GUUCGGUUGGCGGAAUGGUAACGCGUCUUCCUCCUAAGGGGAAGACUGCGGGUUCGAGUUCCGUGCGGAACG", "yeast fitness": "≤ 0.5"}
{"variant": "GUUCGGUAGGCGUAAUGGUAACGCGUCUCCCUCCUAAGGAGAAGACUGCGGGUUCGAGUCCCGUACGGAACG", "yeast fitness": 0.641}
{"variant": "GUUCUGUUGGCGUCAUGGUAACGCGUCUCCCUCGUAUGGUGAAGACUGCGGGUUCGAGUCCCGUAUGGAACG", "yeast fitness": "≤ 0.5"}
{"variant": "GUUCGGUCGGCGUAAUGGUAACGCGUCUCCCUCCUAAGGAAAAGACUGCGGGUUCGAGUCCCGUACGGAACG", "yeast fitness": "≤ 0.5"}
{"variant": "GUUCGGUGGGCGUAAUGGUAACGCGUCUCCCUCCUAAGGAGAAGACUGCGGGUUCGAGUCCCAUACGGAACG", "yeast fitness": "≤ 0.5"}
{"variant": "GUUCUGUUGGCGUCAUGGUAACGCGUCUCCCUCCUAAGGACAAGACUGCGGGUUCGACUCCCGUAUGGAACG", "yeast fitness": 0.523}
{"variant": "GUUCGGUUGGCGUAAUGGUAACGCGUCUCCCUCCUAAGGAGAAGACCGCGGGUUCGAGUCCCGUAUGGAACG", "yeast fitness": 0.627}
{"variant": "GUUCUGUUGGCGUGAUGGUAACGCGUCUCCCUCCUAAGGAGAAGACUGCCGGCUUGGGUCCCGUACGGAACG", "yeast fitness": "≤ 0.5"}
{"variant": "GUUCGGUUGGCGGAAUGGUAACGCGUCUUCCUCCUAAGGGGAAGACUGCGGGUUCGAGUCCCGUACGAACCG", "yeast fitness": "≤ 0.5"}
{"variant": "GUUCGGUUGGCGUAAUGGUAACGCGCCUCCCUCGUAAGGAGAAGACUGCGGGUCCGAGUCCCGUACGGAACG", "yeast fitness": "≤ 0.5"}
{"variant": "GUUCGGUUGGCGUAAUGGUAACGCGUCUCCCUCCUAAGGAGAACACUGGGGGUUCGAGUCCCGUACGGAACG", "yeast fitness": 0.521}
{"variant": "GUUCGGUUGGCGUAAUGGUAACGCGCCUUCCUCCUAAGGAGAAGACUGCGGGUUCGAGUCCCGUACGGAACG", "yeast fitness": "≤ 0.5"}
{"variant": "GUUCGGUUGGCGUAAUGGGAAUGCGUCUCCCUCCUAAGGAGAGGACUGGGGGUUCGAGUCCCGUACGGAACG", "yeast fitness": "≤ 0.5"}
{"variant": "GUUCGGUUGGCGUAAUGGUAACGCGUCUCCCUCCUAAGGAGAAGACUGCGAGUUCGAGUCCGGUACGGAACG", "yeast fitness": "≤ 0.5"}
{"variant": "GUUCGGUUGGCGGAAUGGUAACGCGUGUCACUCCUAAGGAGAAGACUGCGGGUUCGAGUCCCGUACGGAACG", "yeast fitness": "≤ 0.5"}
{"variant": "GUUCGGUUGGCGUAAUGGUAACGCGUCUCCCUCCUAAGGAGAAUACUGCGGGUUCGAGUCCCGUACGGAACG", "yeast fitness": 0.626}
{"variant": "GUUCGGUUGGCGUAAUGGUAACGCGUCUCCCUCCUAAGGAGAAAACUGCGGGUUCGAGUCCCGUACGGAACG", "yeast fitness": 1.02}
{"variant": "GUUCGGUUGGCGUAAUGGUAACGCGUCUCCCUCCUAAGGAGAAGACAGCGGGUUCUACUCCCGUACGGAACG", "yeast fitness": "≤ 0.5"}
{"variant": "GUUCGGUAGGCGUAGUGGUAACGCGUCUCCCUCCUAAGGACAAGACAGCGGGUUCGAGUCCCGUACGGAACG", "yeast fitness": "≤ 0.5"}
{"variant": "GUUCGGCUGGCGUAAUGGUAACGCGUCUCCCUCCUAAGGAGAAGACUGCGCGUUCGAGUCCCGUACGGAACG", "yeast fitness": 0.564}
{"variant": "GUUCGGUGGGCGUAAUGGUCACGCGUCUCCCUCCUAAGGAGAAGACUGCGGGUUCGAGUCCCGUACGGAACG", "yeast fitness": "≤ 0.5"}
{"variant": "GUUCGGUUGGCGUAAUGGUAACGCGUCUCCCUCCUAAGGAGAAGACUCUGGGUGCGAGUCCCGUGAGGAACG", "yeast fitness": "≤ 0.5"}
{"variant": "GUUCGGCUGGGGUAAUGGUAACCCGCUUCCCUCCUAAGGAGUAGACUGCGGGUUCGAGUCCCGUACGGAACG", "yeast fitness": "≤ 0.5"}
{"variant": "GUUCGGCUGGCGUAAUGGUAACACGUCUCCCUCCUAAGGAGAAGACUGCGGGUUCGAGUCCCGUACGGAACG", "yeast fitness": "≤ 0.5"}
{"variant": "GUUCUGUUGGCGUGAUGGUAACGCGUCUCCCUCCUAAGGAGAAGACUGCCGGUUUGGGUCCCGUACGGAACG", "yeast fitness": 0.675}
{"variant": "GUUCGGUUGGCGUAAUGGUAACGCGUCUCCCUCCUAAGGAGAAGACCGCGAGUUCGAGUCCCGUCCGGAACG", "yeast fitness": 0.548}
{"variant": "GUUCGGUAGGCGUAAUGGUAACGCGUCUCCCUCCUAAGGACAAGACUGCGGGUUCGAGUCCCAUACGGAACG", "yeast fitness": "≤ 0.5"}
{"variant": "GUUCGGUUGGCGUAAUGGUAACGCGUCUCCCUCCUAAGGAGAAGACUGCGCGUACGAGUCCCGUACGGUACG", "yeast fitness": 0.562}
{"variant": "GUUCGGUUGGCGUAAUGGUAACGCGUCUCCCUCCUAAGGAGAAGACUGCGGGUUCGAGUCCCGUACUGAACG", "yeast fitness": 0.859}
{"variant": "GUUCGGCUGGCGUAAUGGUAACGCGUCUCCCUCCUCAGGAGAAGACUGCGGGUUCGUGUCACGUAGGGAACG", "yeast fitness": "≤ 0.5"}
{"variant": "GUUCGGAUGGUGUAAUGGUAACGCGUCUCCCUCCUCAAGAGAACACUGCGGGUUCGAGUCCCGUACGGAACG", "yeast fitness": 0.589}
{"variant": "GUUCGGUUGGCGAAAUGGUAAGGCGUCUGCCUCCUAAGGUGAAGACUGCGGGUCCGAGUCGCGUACAGAACG", "yeast fitness": "≤ 0.5"}
{"variant": "GUUCGGUUGGCGUAAUGGUAACGCGUCUCCCUCCCAAGGAGAACACUGCGGGUUCGAGUCCAGUACGCUACG", "yeast fitness": "≤ 0.5"}
{"variant": "GUUCUGUUGGCGUUAUGGUAACGCGUCUCCAUCCUAAGGAGAAGAUUAUGGGUUCGAGUCCCGUACGGAACG", "yeast fitness": 0.568}
{"variant": "GUUCGGUUGGCGUAAUGGUAACGCGUCUCCCUCCUAAGGAGAAGACUGCGGGUUCGACUCCCGUACGGCACG", "yeast fitness": 0.794}
{"variant": "GUUCGGUUGGCGUAAUGGUAACGCGUCUCCCUCCUAAGGAGAAGACUGCGGGUUCGAGGCCCCUACGGAACG", "yeast fitness": "≤ 0.5"}
{"variant": "GUUCGGUUGGCGUAAUGGUAACGCGUCUCCCUCCUAACGAGAAGACUGCGGGUUCGAGUCCCGUACGGAACG", "yeast fitness": 0.565}
